Test [1] concerns Mycobacterium tuberculosis. Briefly: Antitubercular activity against Mycobacterium tuberculosis harboring gfp reporter gene and wild type DrpE1 assessed as inhibition of bacterial growth incubated for 14 days by fluorescence based analysis. The format is functional. Particulars: 336 h, time 14 day. Summed up: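 Controls were rifampicin at 2× MIC and 5% DMSO. Plates ran 14 days at 37 °C, 5% CO2, with GFP read at ex 485/em 520. Data were normalised and curve-fitted (Levenberg-Marquardt). MIC90 is the lowest concentration inhibiting >90% of growth.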
In general terms: In a reporter assay the amount or activity of a reporter protein is the signal.

Test [2] relates to Mycobacterium tuberculosis. Kind of test: Antitubercular activity against Mycobacterium tuberculosis harboring gfp reporter gene and DrpE1 mutation assessed as inhibition of bacterial growth incubated for 14 days by fluorescence based analysis. The note with it: time 14 day. The test is classed as functional.

These results are taken from ChEMBL document CHEMBL4732173, “Easily accessed nitroquinolones exhibiting potent and selective anti-tubercular activity” (Eur J Med Chem, 2021).

Values after ≈ are worked out from the molar mass of the structure shown. Where only a bound is given, the exact number is not on record here.

On to `O=C(NCCOCCO)c1cn(Cc2cccc(F)c2)c2ccc([N+](=O)[O-])cc2c1=O`, for which the MIC90 in test [1] is more than 125 µM. With `O=C(NCCOCCO)c1cn(Cc2ccc(F)cc2)c2ccc([N+](=O)[O-])cc2c1=O`, the MIC90 in test [1] worked out at 8.08 µM (≈ 3.47 µg/mL). For `O=C(NCCNCCO)c1cn(Cc2ccc(F)cc2)c2ccc([N+](=O)[O-])cc2c1=O`, in test [1], the MIC90 is 0.919 µM (≈ 0.394 µg/mL). As for `O=C(NCCN1CCOCC1)c1cn(Cc2cccc(Cl)c2)c2ccc([N+](=O)[O-])cc2c1=O`, the MIC90 in test [1] was determined as 31.9 µM (≈ 15 µg/mL).

In the case of `N#Cc1cccc(Cn2cc(C(=O)NCCNCCO)c(=O)c3cc([N+](=O)[O-])ccc32)c1`, the MIC90 in test [1] came out at 3.69 µM (≈ 1.61 µg/mL).

As to `COCCNC(=O)c1cn(Cc2cccc(Cl)c2)c2ccc([N+](=O)[O-])cc2c1=O`, the MIC90 in test [1] is 0.675 µM (≈ 0.281 µg/mL).

Turning to `COCCNC(=O)c1cn(Cc2cccc(F)c2)c2ccc([N+](=O)[O-])cc2c1=O`, in test [1], the MIC90 is more than 125 µM. Same read-out and setting: the value for `N#Cc1cccc(Cn2cc(C(=O)NO)c(=O)c3cc([N+](=O)[O-])ccc32)c1` was more than 125 µM. Regarding `N#Cc1ccc(Cn2cc(C(=O)NCCNCCO)c(=O)c3cc([N+](=O)[O-])ccc32)cc1`, the MIC90 in test [1] was more than 125 µM. As to `O=C(NO)c1cn(Cc2cccc(F)c2)c2ccc([N+](=O)[O-])cc2c1=O`, the MIC90 in test [1] is more than 125 µM. In the case of `COCCNC(=O)c1cn(Cc2ccc(F)cc2)c2ccc([N+](=O)[O-])cc2c1=O`, the values for the MIC90 in test [1] and in test [2] were less than 0.244 µM and 62.5 µM (≈ 25 µg/mL), respectively. As to `N#Cc1ccc(Cn2cc(C(=O)NCCOCCO)c(=O)c3cc([N+](=O)[O-])ccc32)cc1`, in test [1], the MIC90 was determined as 14 µM (≈ 6.11 µg/mL). Still for that read-out and setting: the value for `O=C(NO)c1cn(Cc2cccc(Cl)c2)c2ccc([N+](=O)[O-])cc2c1=O` was 125 µM (≈ 46.7 µg/mL); that for `NNC(=O)c1ccncc1` [ISONIAZID] was 0.2 µM (≈ 0.0274 µg/mL); that for `CCOC(=O)c1c[nH]c2c(C(F)(F)F)cc([N+](=O)[O-])cc2c1=O` was 1.84 µM (≈ 0.609 µg/mL). On to `N#Cc1cccc(Cn2cc(C(=O)O)c(=O)c3cc([N+](=O)[O-])ccc32)c1`, for which, in test [1], the MIC90 is more than 125 µM. As for `CO[C@H]1/C=C/O[C@@]2(C)Oc3c(C)c(O)c4c(O)c(c(/C=N/N5CCN(C)CC5)c(O)c4c3C2=O)NC(=O)/C(C)=C\C=C\[C@H](C)[C@H](O)[C@@H](C)[C@@H](O)[C@@H](C)[C@H](OC(C)=O)[C@@H]1C` [RIFAMPIN], the MIC90 in test [1] was 0.01 µM (≈ 0.00823 µg/mL).

For the compound `O=C(NCCOCCO)c1cn(Cc2cccc(Cl)c2)c2ccc([N+](=O)[O-])cc2c1=O`, the MIC90 in test [1] is 16 µM (≈ 7.15 µg/mL). Still for that read-out and setting: the same measure for `O=C(NCCN1CCOCC1)c1cn(Cc2cccc(F)c2)c2ccc([N+](=O)[O-])cc2c1=O`: more than 125 µM; for `O=C(NO)c1cn(Cc2cccc(Br)c2)c2ccc([N+](=O)[O-])cc2c1=O`: more than 125 µM; for `COCCNC(=O)c1cn(Cc2ccc(C#N)cc2)c2ccc([N+](=O)[O-])cc2c1=O`: more than 125 µM. With `COCCNC(=O)c1cn(Cc2cccc(C#N)c2)c2ccc([N+](=O)[O-])cc2c1=O`, the MIC90 in test [1] was more than 125 µM. As to `N#Cc1cccc(Cn2cc(C(=O)NCCOCCO)c(=O)c3cc([N+](=O)[O-])ccc32)c1`, the MIC90 in test [1] is 15 µM (≈ 6.54 µg/mL). In the case of `O=C(NCCN1CCOCC1)c1cn(Cc2cccc(Br)c2)c2ccc([N+](=O)[O-])cc2c1=O`, the MIC90 in test [1] was more than 125 µM. Still for that read-out and setting: the same measure for `O=C(NCCNCCO)c1cn(Cc2cccc(F)c2)c2ccc([N+](=O)[O-])cc2c1=O`: 3.7 µM (≈ 1.59 µg/mL).

Usually MIC90 stands for the lowest concentration that inhibits either 90% of growth or 90% of the strains tested, depending on the study.
